In PMC3711074 (Chemistry & biology, 2013):

What was measured:
UBC9 (SUMO E2 enzyme) = UBC9 (SUMO E2 enzyme) (Homo sapiens, UniProt P63279); experiment: reconstituted sumoylation cascade, electrophoretic mobility shift IC50; assay type: biochemical
Method in brief: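 Reconstituted cascade in 50 mM Tris pH 9.0 with 5 mM MgCl2 and 1 mM DTT. Contains SUMO E1 0.1 µM, His-tagged SUMO-1 1.4 µM, UBC9 0.25 µM and a 5-FAM-labelled peptide substrate at 1.0 µM. Started with ATP (final 2 mM), run with test compound at varying concentrations for 90 min at room temperature, then EDTA-quenched. Conversion read by microfluidic mobility shift. IC50 from the mean of three replicates.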

[1] = molecular target: T1, SUMO-activating enzyme 1/2 (SAE 1/2, SUMO E1) (Homo sapiens, UniProt Q9UBT2); experiment: E1-SUMO-1 thioester formation gel assay with fluorescent SUMO-1; assay type: biochemical
T1 sequence (Q9UBT2 1-640): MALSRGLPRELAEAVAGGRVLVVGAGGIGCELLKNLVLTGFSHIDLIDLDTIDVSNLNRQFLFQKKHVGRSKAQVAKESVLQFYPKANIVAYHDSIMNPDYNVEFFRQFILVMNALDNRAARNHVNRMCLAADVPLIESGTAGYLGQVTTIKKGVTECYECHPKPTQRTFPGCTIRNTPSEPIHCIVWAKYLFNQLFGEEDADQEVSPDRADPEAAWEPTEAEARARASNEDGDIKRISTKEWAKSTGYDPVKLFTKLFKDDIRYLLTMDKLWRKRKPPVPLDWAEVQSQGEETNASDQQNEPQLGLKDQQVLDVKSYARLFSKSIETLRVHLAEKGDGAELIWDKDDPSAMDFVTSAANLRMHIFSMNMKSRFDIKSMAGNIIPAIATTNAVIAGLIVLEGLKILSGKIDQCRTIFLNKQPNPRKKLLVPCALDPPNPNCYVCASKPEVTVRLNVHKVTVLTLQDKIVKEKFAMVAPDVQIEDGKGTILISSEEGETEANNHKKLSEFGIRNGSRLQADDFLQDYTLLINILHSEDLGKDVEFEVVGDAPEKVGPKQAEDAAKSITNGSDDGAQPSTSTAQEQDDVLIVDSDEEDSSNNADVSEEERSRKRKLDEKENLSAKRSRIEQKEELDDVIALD
T1 sequence (Q9UBE0 1-346 partner): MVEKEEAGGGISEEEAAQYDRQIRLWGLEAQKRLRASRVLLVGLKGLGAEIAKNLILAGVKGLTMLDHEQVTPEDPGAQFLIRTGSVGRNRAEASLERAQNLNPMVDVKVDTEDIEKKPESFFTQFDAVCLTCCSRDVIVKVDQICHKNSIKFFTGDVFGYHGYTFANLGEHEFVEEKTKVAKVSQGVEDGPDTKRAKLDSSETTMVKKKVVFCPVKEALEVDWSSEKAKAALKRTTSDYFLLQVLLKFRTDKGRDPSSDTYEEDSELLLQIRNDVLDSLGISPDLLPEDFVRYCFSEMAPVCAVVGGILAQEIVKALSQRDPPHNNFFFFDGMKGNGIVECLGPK

Chain of UBC9 (SUMO E2 enzyme) (P63279 2-158): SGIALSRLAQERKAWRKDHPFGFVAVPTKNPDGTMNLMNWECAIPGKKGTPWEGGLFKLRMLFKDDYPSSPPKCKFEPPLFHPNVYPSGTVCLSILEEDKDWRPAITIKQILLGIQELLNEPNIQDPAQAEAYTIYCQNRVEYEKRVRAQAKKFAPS
Chain of UBC9 (SUMO E2 enzyme) (P63165 2-97 partner): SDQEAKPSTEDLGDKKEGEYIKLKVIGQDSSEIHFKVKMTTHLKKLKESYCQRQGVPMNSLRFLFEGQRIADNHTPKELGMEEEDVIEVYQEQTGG

Row | SMILES | IC50 (UBC9 (SUMO E2 enzyme)) [µM] | IC50 [1] [µM]
1 | O=c1cc(-c2ccc(O)c(O)c2O)oc2ccccc12 [2-D08, 2’,3’,4’-trihydroxyflavone] | 6 ± 1.3 | –
2 | CCCCCC/C=C\CCCCCCCc1cccc(O)c1C(=O)O [ginkgolic acid] | – | 9.1
